Experimental data published in ChEMBL document CHEMBL3414513, “Synthesis and biological evaluation of betulonic acid derivatives as antitumor agents” (Eur J Med Chem, 2015).
Active and inactive are the calls of the source. No cut-off for these calls is given here.

Assays:
[1] = tested on: MGC-803; test: Cytotoxicity against human MGC803 cells after 72 hrs by MTT assay; type: functional, cell-based; conditions: for IC50: MGC-803, 72 h
How it was run: (§1)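 Cancer lines grown in RPMI 1640 with 10% heat-inactivated FBS, 37 °C, 5% CO2. Cells trypsinized at 80-90% confluence, seeded at 2×10^3/well overnight, then given compounds (DMSO stocks diluted in medium) at various concentrations for 72 h at 37 °C. Controls: 0.1% DMSO negative, adriamycin positive. MTT (5 mg/ml) added for 4 h, formazan dissolved in SDS 12 h, A595 read. IC50 from dose-response curves.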

[2] = (§2) Cytotoxicity against human PC3 cells after 72 hrs by MTT assay; type: functional, cell-based; conditions: PC-3, 72 h
How it was run: as §1, with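 “Cells” for “Cancer lines grown in RPMI 1640 with 10% heat-inactivated FBS, 37 °C, 5% CO2. Cells”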

[3] = tested on: PC-3; test: as §2; type: functional, cell-based
How it was run: as §1, with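 “Cells” for “Cancer lines grown in RPMI 1640 with 10% heat-inactivated FBS, 37 °C, 5% CO2. Cells”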

[4] = tested on: Bcap37; test: Cytotoxicity against human Bcap37 cells after 72 hrs by MTT assay; type: functional, cell-based; conditions: for IC50: Bcap37, 72 h; how it was run: as §1
[5] = tested on: A-375; test: Cytotoxicity against human A375 cells after 72 hrs by MTT assay; type: functional, cell-based; conditions: for IC50: A-375, 72 h; how it was run: as §1
[6] = tested on: MCF7; test: Cytotoxicity against human MCF7 cells after 72 hrs by MTT assay; type: functional, cell-based; conditions: for IC50: MCF7, 72 h; how it was run: as §1
[7] = tested on: MGC-803; test: Selectivity index, ratio of IC50 for mouse NIH/3T3 cells to IC50 for human MGC803 cells; type: functional
How it was run: (§3)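 Index is the IC50 in normal NIH3T3 cells divided by the IC50 in each cancer line. […] HCPT and adriamycin were used as positive controls.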

[8] = tested on: PC-3; test: Selectivity index, ratio of IC50 for mouse NIH/3T3 cells to IC50 for human PC3 cells; type: functional; how it was run: as §3
[9] = tested on: Bcap37; test: Selectivity index, ratio of IC50 for mouse NIH/3T3 cells to IC50 for human Bcap37 cells; type: functional; how it was run: as §3
[10] = tested on: A-375; test: Selectivity index, ratio of IC50 for mouse NIH/3T3 cells to IC50 for human A375 cells; type: functional; how it was run: as §3
[11] = tested on: MCF7; test: Selectivity index, ratio of IC50 for mouse NIH/3T3 cells to IC50 for human MCF7 cells; type: functional; how it was run: as §3
[12] = tested on: MGC-803; test: Induction of apoptosis in human MGC803 cells assessed as appearance of compact condensed and crescent shaped cells at 10 uM after 48 hrs by Hoechst 33258 staining-based fluorescence microscopic analysis; type: functional, cell-based
How it was run: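 MGC-803 cells seeded at 5×10^4 cells/mL in 6-well plates; medium replaced with fresh medium plus 10% FBS and compound (10 µM, 48 h), DMSO negative control. Cells washed, fixed in 4% paraformaldehyde 10 min, stained with Hoechst 33258 for 5 min, washed, then nuclear morphology viewed by fluorescence microscopy (excitation 350 nm, emission 460 nm).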

[13] = tested on: MGC-803; test: Induction of apoptosis in human MGC803 cells assessed as DNA fragmentation at 10 uM after 48 hrs by TUNEL assay; type: functional, cell-based
How it was run: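 MGC-803 cells seeded at 5×10^4 cells/mL in 6-well plates; medium replaced with fresh medium plus 10% FBS and compound (10 µM, 48 h), DMSO negative control. Fixed in 4% paraformaldehyde 40 min, permeabilized 2 min on ice, peroxidase quenched (0.3% H2O2/methanol, 20 min RT), TdT/biotin-dUTP 60 min 37 °C, streptavidin-HRP 30 min, then DAB. Brown precipitate under light microscopy scored apoptotic.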

Row | SMILES | Activity [1] | IC50 [1] [µM] | IC50 [2] [µM] | Activity [3] | Activity [4] | IC50 [4] [µM] | Activity [5] | IC50 [5] [µM] | Activity [6] | IC50 [6] [µM] | Ratio IC50 [7] | Ratio IC50 [8] | Ratio IC50 [9] | Ratio IC50 [10] | Ratio IC50 [11] | Activity [12] | Activity [13]
1 | C=C(C)[C@@H]1CC[C@]2(C(=O)OCCCCN3CCCC3)CC[C@]3(C)[C@H](CC[C@@H]4[C@@]5(C)CCC(=O)C(C)(C)[C@@H]5CC[C@]43C)[C@@H]12 | Dose-dependent effect | 4 | 6.7 | Dose-dependent effect | Dose-dependent effect | 4.7 | Dose-dependent effect | 8.5 | Dose-dependent effect | 5.4 | 7.18 | 4.28 | 6.11 | 3.38 | 5.31 |  | 
2 | C=C(C)[C@@H]1CC[C@]2(C(=O)OCCCCN(CC)CC)CC[C@]3(C)[C@H](CC[C@@H]4[C@@]5(C)CCC(=O)C(C)(C)[C@@H]5CC[C@]43C)[C@@H]12 | Dose-dependent effect | 3.8 | 4.4 | Dose-dependent effect | Dose-dependent effect | 5.2 | Dose-dependent effect | 9.2 | Dose-dependent effect | 7.9 | 6.15 | 5.32 | 4.5 | 2.54 | 2.96 |  | 
3 | C=C(C)[C@@H]1CC[C@]2(C(=O)OCCN3CCN(C(=O)c4ccc(F)c(F)c4)CC3)CC[C@]3(C)[C@H](CC[C@@H]4[C@@]5(C)CCC(=O)C(C)(C)[C@@H]5CC[C@]43C)[C@@H]12 | Dose-dependent effect | 4.4 | 4.6 | Dose-dependent effect | Dose-dependent effect | 3.9 | Dose-dependent effect | 7.2 | Dose-dependent effect | 3.7 | 4.2 | 4.02 | 4.74 | 2.57 | 5 |  | 
4 | CC[C@@]1(O)C(=O)OCc2c1cc1n(c2=O)Cc2cc3cc(O)ccc3nc2-1 [HYDROXYCAMPTOTHECIN] | Dose-dependent effect | 29.1 | 34.5 | Dose-dependent effect | Dose-dependent effect | 28.1 | Dose-dependent effect | 27.8 |  | 48.2 |  |  |  |  |  | Active | Active
5 | C=C(C)[C@@H]1CC[C@]2(C(=O)OCCN3CCCCC3)CC[C@]3(C)[C@H](CC[C@@H]4[C@@]5(C)CCC(=O)C(C)(C)[C@@H]5CC[C@]43C)[C@@H]12 | Dose-dependent effect | 12.5 | 18.8 | Dose-dependent effect | Dose-dependent effect | 16.9 | Dose-dependent effect | 17.1 | Dose-dependent effect | 16 |  |  |  |  |  |  | 
6 | C=C(C)[C@@H]1CC[C@]2(C(=O)OCCN3CCOCC3)CC[C@]3(C)[C@H](CC[C@@H]4[C@@]5(C)CCC(=O)C(C)(C)[C@@H]5CC[C@]43C)[C@@H]12 | Dose-dependent effect | 9.4 | 11.3 | Dose-dependent effect | Dose-dependent effect | 8.8 | Dose-dependent effect | 10.5 | Dose-dependent effect | 10.1 |  |  |  |  |  |  | 
7 | C=C(C)[C@@H]1CC[C@]2(C(=O)OCCN3CCN(C(=O)c4ccccc4C)CC3)CC[C@]3(C)[C@H](CC[C@@H]4[C@@]5(C)CCC(=O)C(C)(C)[C@@H]5CC[C@]43C)[C@@H]12 | Dose-dependent effect | 4.5 | 8.7 | Dose-dependent effect | Dose-dependent effect | 6.4 | Dose-dependent effect | 4.5 | Dose-dependent effect | 5.4 | 4.69 | 2.43 | 3.3 | 4.69 | 3.91 |  | 
8 | C=C(C)[C@@H]1CC[C@]2(C(=O)OCCN3CCN(C(=O)c4ccccc4)CC3)CC[C@]3(C)[C@H](CC[C@@H]4[C@@]5(C)CCC(=O)C(C)(C)[C@@H]5CC[C@]43C)[C@@H]12 | Dose-dependent effect | 5.3 | 4.1 | Dose-dependent effect | Dose-dependent effect | 7.4 | Dose-dependent effect | 6.3 | Dose-dependent effect | 4.7 | 7.62 | 9.85 | 5.46 | 6.41 | 8.6 |  | 
9 | C=C(C)[C@@H]1CC[C@]2(C(=O)OCCN3CCN(C(=O)c4c(Cl)cccc4Cl)CC3)CC[C@]3(C)[C@H](CC[C@@H]4[C@@]5(C)CCC(=O)C(C)(C)[C@@H]5CC[C@]43C)[C@@H]12 | Dose-dependent effect | 16.6 | 14.1 | Dose-dependent effect | Dose-dependent effect | > 20 | Dose-dependent effect | 17.4 | Dose-dependent effect | 10.8 |  |  |  |  |  |  | 
